Test results reported in PMC5892780 (RMD Open, 2018).
Values belong to the compound of their own block, whether it stands above or below them.

Legend:
[1] = system: patients with gout; conditions: lesinurad 400 mg vs lesinurad 200 mg plus febuxostat or febuxostat alone; cited from earlier work
[2] = Plasma and urine PK of verinurad in the presence of febuxostat; type: in vivo, human; conditions: for Tmax: human, plasma, oral; for fe0-24: urine, geometric mean (95% CI)
[3] = system: humans; conditions: doses as low as 2.5 mg; cited from earlier work
[4] = system: adults with gout; assay: Serum urate; type: in vivo, human
Procedure, shortened: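 Gout patients were dosed orally once daily after a standardised breakfast, 7 days per treatment period. Serum was sampled at screening, baseline (day –1) and weekly for 4 weeks, within 30 min predose and at preset intervals up to 24 h postdose. Emax is the maximum percent change from baseline. A mixed-effects model used treatment and period as fixed effects, subject as random effect and baseline as covariate; data were pooled across cohorts.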

[5] = system: adults with gout; assay: Urinary uric acid pharmacodynamics; type: in vivo, human
Procedure, shortened: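 Total-catch urine was collected on day –1, then weekly for 4 weeks, in 1 h up to 2 or 10 h intervals. On collection days subjects drank 240 mL water on waking, 240 mL with the dose, ~160 mL/h for 12 h and 240 mL at 22 h. ReUR, AeUR, CLUR and FEUA were derived per time point per 24-h collection. Analysis used a mixed-effects model with baseline covariate.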

[6] = system: adults with gout; assay: Urinary xanthine and hypoxanthine excretion; type: in vivo, human; conditions: febuxostat 40 mg alone; urine
Procedure, shortened: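 Urine from gout patients on once-daily oral treatment (total catch, day –1 and weekly for 4 weeks, with a fixed water-loading schedule) was assayed for xanthine and hypoxanthine by LC/MS/MS. Assay performance was monitored with quality control samples prepared in blank matrix. These analytes served as a marker of the functional activity of the 40 mg partner-drug dose.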

[7] = Plasma PK of febuxostat alone or in the presence of verinurad; type: in vivo, human; conditions: for GMR AUC0-24 / GMR Cmax: GMR (90% CI)
Procedure, shortened: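 Adults with gout took the test compounds orally once daily, about 30 min after a standardised breakfast (approximately 650 kcal, 35% fat), in 7-day treatment periods. Blood was drawn weekly for 4 weeks, within 30 min predose and at intervals up to 24 h postdose. Plasma was separated by centrifugation, extracted by protein precipitation and analysed by LC/MS/MS. Cmax and AUC0-24 were compared by mixed-effects model (treatment fixed, subject random).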

[8] = system: adults with gout; assay: Safety assessment; type: in vivo, human; conditions: febuxostat 80 mg-alone group
Procedure, shortened: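 Subjects (sUA ≥8 mg/dL, creatinine clearance ≥60 mL/min) received colchicine 0.6 mg flare prophylaxis. Once-daily oral dosing with the test compounds was given after a standardised breakfast. Safety was monitored throughout and at day 42 (±2) follow-up: AEs coded by MedDRA V.17.0, clinical laboratory tests, vital signs, ECGs and physical examinations.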

[9] = febuxostat 40 mg + verinurad 2.5 mg vs febuxostat alone
[10] = febuxostat 40 mg + verinurad 5 mg vs febuxostat alone
[11] = febuxostat 40 mg + verinurad 20 mg vs febuxostat alone
[12] = febuxostat 80 mg + verinurad 2.5 mg vs febuxostat alone
[13] = febuxostat 80 mg + verinurad 5 mg vs febuxostat alone
[14] = febuxostat 80 mg + verinurad 10 mg vs febuxostat alone
[15] = febuxostat 80 mg + verinurad 15 mg vs febuxostat alone

SMILES: O=C(O)CSc1nnc(Br)n1-c1ccc(C2CC2)c2ccccc12 [lesinurad]
- Rates of renal adverse effects [1]: increased rates of renal adverse effects

- Tmax ([2]; Median Tmax of verinurad, range over verinurad 2.5-20 mg with febuxostat 40 or 80 mg): 2.5 to 4 h
- Tmax ([2]; Tmax, verinurad 2.5 mg + febuxostat 40 mg, median (range)): 3.5 h
- Tmax ([2]; Tmax, verinurad 2.5 mg + febuxostat 80 mg, median (range)): 2.5 h
- Tmax ([2]; Tmax, verinurad 5 mg + febuxostat 40 mg, median (range)): 3.5 h
- Tmax ([2]; Tmax, verinurad 5 mg + febuxostat 80 mg, median (range)): 4 h
- Tmax ([2]; Tmax, verinurad 10 mg + febuxostat 40 mg, median (range)): 3 h
- Tmax ([2]; Tmax, verinurad 10 mg + febuxostat 80 mg, median (range)): 3 h
- Tmax ([2]; Tmax, verinurad 15 mg + febuxostat 40 mg, median (range)): 3 h
- Tmax ([2]; Tmax, verinurad 20 mg + febuxostat 40 mg, median (range)): 3 h
- fe0-24 ([2]; verinurad 2.5 mg + febuxostat 40 mg): 0.661 (0.437 to 1.00) %
- fe0-24 ([2]; verinurad 2.5 mg + febuxostat 80 mg): 0.622 (0.347 to 1.11) %
- Verinurad Ae0-24 (amount excreted unchanged in urine) ([2]; verinurad 2.5 mg with febuxostat 80 mg): 15.5 µg
- fe0-24 ([2]; verinurad 5 mg + febuxostat 40 mg): 0.657 (0.444 to 0.970) %
- fe0-24 ([2]; verinurad 5 mg + febuxostat 80 mg): 0.640 (0.392 to 1.05) %
- fe0-24 ([2]; verinurad 10 mg + febuxostat 40 mg): 0.810 (0.622 to 1.05) %
- fe0-24 ([2]; verinurad 10 mg + febuxostat 80 mg): 1.03 (0.710 to 1.49) %
- fe0-24 ([2]; verinurad 15 mg + febuxostat 40 mg): 0.692 (0.561 to 0.853) %
- fe0-24 ([2]; verinurad 15 mg + febuxostat 80 mg): 0.816 (0.493 to 1.35) %
- fe0-24 ([2]; verinurad 20 mg + febuxostat 40 mg): 0.717 (0.542 to 0.949) %
- Verinurad Ae0-24 (amount excreted unchanged in urine) ([2]; verinurad 20 mg with febuxostat 40 mg): 143 µg
SMILES: CC(C)(Sc1ccncc1-c1ccc(C#N)c2ccccc12)C(=O)O [verinurad]
- sUA lowering in humans [3]: significant sUA lowering

SMILES: Cc1nc(-c2ccc(OCC(C)C)c(C#N)c2)sc1C(=O)O [febuxostat]
- Emax, maximum percent decrease in sUA from baseline ([4]; febuxostat 40 mg alone): 42%
- Emax, maximum percent decrease in sUA from baseline ([4]; febuxostat 80 mg alone): 55%
- Mean maximum urinary uric acid excretion rate (ReUR) compared with baseline ([5]; febuxostat 40 and 80 mg alone): reduced below baseline
- Influence on FEUA ([5]; febuxostat 40 or 80 mg administered alone): did not influence
- Influence on CLUR ([5]; febuxostat 40 or 80 mg administered alone, data not shown): did not influence
- Increase in mean excretion of hypoxanthine [6]: 527%
- Increase in mean excretion of xanthine [6]: 1965%
- GMR AUC0-24 [7, 9]: 94.2 (88.1 to 101) %
- GMR Cmax [7, 9]: 91.2 (69.3 to 120) %
- GMR AUC0-24 [7, 10]: 92.4 (89.0 to 95.8) %
- GMR Cmax [7, 10]: 85.6 (75.7 to 96.7) %
- GMR AUC0-24 [7, 11]: 94.1 (89.4 to 99.0) %
- GMR Cmax [7, 11]: 114 (92.0 to 141) %
- GMR AUC0-24 [7, 12]: 98.6 (94.5 to 103) %
- GMR Cmax [7, 12]: 146 (130 to 165) %
- GMR AUC0-24 [7, 13]: 89.3 (82.8 to 96.3) %
- GMR Cmax [7, 13]: 89.9 (68.8 to 117) %
- GMR AUC0-24 [7, 14]: 94.2 (90.7 to 97.9) %
- GMR Cmax [7, 14]: 101 (87.9 to 116) %
- GMR AUC0-24 [7, 15]: 92.9 (84.1 to 103) %
- GMR Cmax [7, 15]: 123 (88.3 to 173) %
- Febuxostat exposures alone vs in combination with verinurad ([7]; febuxostat 40 or 80 mg): equivalence
- TEAE of severe intensity [8]: a severe case of hypertriglyceridaemia
